The values that follow come from ChEMBL document CHEMBL1629510, “Efficient synthesis of (6-deoxy-glycopyranosid-6-yl) sulfone derivatives and their effect on Ca2+-ATPase” (Eur J Med Chem, 2010).

SMILES strings stand for the structures.

What all share (type): microsomes
Details in all cases: Microsome

The species entered for test [1] is Capra hircus. Briefly: Induction of magnesium independent calcium-transporting ATPase activity in goat spermatozoa microsomal membranes at 20 ug by spectrophotometry in presence of 300 uM of calcium channel blocker verapamil. The procedure, abridged:
(§1)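 The compound (20 µg) was added together with a fixed concentration of the blocker. Reactions were stopped with 7% ice-cold TCA and read spectrophotometrically. Ca2+-dependent activity (+Ca2+ minus −Ca2+) is given as percent stimulation or inhibition, averaged over four assays.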

The species named for test [2] is Capra hircus. Nature of the test: Induction of magnesium independent calcium-transporting ATPase activity in goat spermatozoa microsomal membranes at 20 ug by spectrophotometry in presence of 1 mM of calcium channel blocker orthovanadate. The procedure, abridged: as §1
For test [3], the species on record is Capra hircus. Nature of the test: Induction of magnesium independent calcium-transporting ATPase activity in goat spermatozoa microsomal membranes at 70 nM by spectrophotometry. The procedure, abridged: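 Mg2+-independent Ca2+-ATPase in goat sperm microsomes (2 µg protein) was measured without blockers over varying compound concentrations. Incubation used 3 mM ATP in imidazole/sucrose buffer with EDTA and 2-mercaptoethanol, ±4 mM CaCl2, for 30 min at 37 °C, stopped with ice-cold 7% TCA and read spectrophotometrically. Activity is the difference between the +Ca2+ and −Ca2+ reactions.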

For test [4], the species on record is Capra hircus. Nature of the test: Induction of magnesium independent calcium-transporting ATPase activity in goat spermatozoa microsomal membranes at 20 ug by spectrophotometry in presence of […] of calcium channel blocker thapsigargin. The procedure, abridged: as §1

Consider `CO[C@H]1O[C@H](CS(=O)(=O)C[C@H]2O[C@@H](OC)[C@H](O)[C@H](O)[C@@H]2O)[C@@H](O)[C@H](O)[C@@H]1O`, for which the Activity in the test filed under Capra hircus [1] is -5%; in the test listed under Capra hircus [2] it was -19%; in the test listed under Capra hircus [3] it was 45%; in the test listed under Capra hircus [4] it was -27%.

Turning to `CO[C@H]1O[C@H](CS(=O)(=O)C[C@H]2O[C@H](OC)[C@@H](O)[C@@H](O)[C@@H]2O)[C@@H](O)[C@H](O)[C@@H]1O`, the Activity was -2% in the test filed under Capra hircus [1], -27% in the test filed under Capra hircus [2], 49% in the test filed under Capra hircus [3] and -29% in the test filed under Capra hircus [4].

Turning to `CO[C@H]1O[C@H](CS(=O)(=O)C[C@H]2O[C@H](OC)[C@H](O)[C@@H](O)[C@@H]2O)[C@@H](O)[C@H](O)[C@@H]1O`, the Activity in the test filed under Capra hircus [1] was -3%; in the test filed under Capra hircus [2], 4%; in the test filed under Capra hircus [3], 43%; in the test listed under Capra hircus [4], -35%.

With `CO[C@H]1O[C@H](CS(=O)(=O)C[C@H]2O[C@H](OC)[C@H](O)[C@@H](O)[C@H]2O)[C@@H](O)[C@H](O)[C@H]1O`, the Activity in the test filed under Capra hircus [1] was -5%; in the test filed under Capra hircus [2] it was -8%; in the test listed under Capra hircus [3], 32%; in the test listed under Capra hircus [4], -38%.

On to `CO[C@@H]1O[C@H](CS(=O)(=O)C[C@H]2O[C@@H](OC)[C@H](O)[C@H](O)[C@@H]2O)[C@@H](O)[C@@H](O)[C@H]1O`, for which the Activity in the test listed under Capra hircus [1] is -8%; in the test listed under Capra hircus [2], -21%; in the test listed under Capra hircus [3] it was 30%; in the test listed under Capra hircus [4], -33%.

On to `CO[C@H]1O[C@H](CS(=O)(=O)C[C@H]2O[C@H](OC)[C@H](O)[C@@H](O)[C@H]2O)[C@@H](O)[C@H](O)[C@@H]1O`, for which the Activity is -21% in the test filed under Capra hircus [1], -25% in the test filed under Capra hircus [2], 53% in the test listed under Capra hircus [3] and -36% in the test listed under Capra hircus [4].

Turning to `CO[C@H]1O[C@H](CS(=O)(=O)C[C@H]2O[C@H](OC)[C@H](O)[C@H](O)[C@@H]2O)[C@@H](O)[C@H](O)[C@H]1O`, the Activity in the test listed under Capra hircus [1] is -9%; in the test listed under Capra hircus [2] it was -17%; in the test listed under Capra hircus [3], 30%; in the test filed under Capra hircus [4], -31%.

With `CO[C@H]1O[C@H](CS(=O)(=O)C[C@H]2O[C@H](OC)[C@H](O)[C@@H](O)[C@@H]2O)[C@@H](O)[C@H](O)[C@H]1O`, the Activity in the test filed under Capra hircus [1] was -14%; in the test filed under Capra hircus [2], -24%; in the test filed under Capra hircus [3] it was 36%; in the test filed under Capra hircus [4] it was -28%.
